Screening results: PubChem, several laboratories
This is a sample that favours compounds with a hit; in the whole collection about 1.8% have one here.
NR2E3 ag-1: NR2E3 (human) agonism; Q9Y5X4; inhibition of corepressor binding, % at 4.78 µM; AID 2300; GST-NR2E3/biotin-RetCOR TR-FRET, 1536-well; 320,000 compounds, 0.12% hits;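 active means percent inhibition above the cutoff of mean plus 3 SD of all tested compounds, set per screening campaign, cut at about 20% in these data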
Target sequence (Q9Y5X4 whole entry, looked up): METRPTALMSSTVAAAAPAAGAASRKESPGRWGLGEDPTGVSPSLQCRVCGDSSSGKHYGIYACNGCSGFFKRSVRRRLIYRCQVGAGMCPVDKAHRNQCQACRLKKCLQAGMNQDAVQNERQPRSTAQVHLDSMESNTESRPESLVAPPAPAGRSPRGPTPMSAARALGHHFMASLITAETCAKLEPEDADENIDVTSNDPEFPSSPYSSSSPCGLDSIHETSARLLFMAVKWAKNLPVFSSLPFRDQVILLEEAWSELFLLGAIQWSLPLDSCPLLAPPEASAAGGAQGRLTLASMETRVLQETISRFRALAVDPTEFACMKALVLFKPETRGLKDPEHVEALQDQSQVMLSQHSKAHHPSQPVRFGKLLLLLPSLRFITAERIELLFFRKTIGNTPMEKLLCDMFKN
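System: GST-tagged NR2E3 plus biotinylated RetCOR corepressor; Buffer or medium: pH 7.5 Tris-based buffer; Probe or stimulus: RetCOR corepressor, biotinylated, 7 nM; Doses: compound at 4.8 µM, single dose; Schedule: 5 h incubation at 4 °C; Technique: time-resolved FRET; Evaluation: percent inhibition of TR-FRET ratio; Replication: one well per compound, singlicate testing.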
NR2E3 ag-2: human photoreceptor-specific nuclear receptor agonism | Q9Y5X4 | CHO-S Gal4-NCOR/VP16-NR2E3 two-hybrid, luciferase | inhibition of corepressor binding, % at 3.98 µM | 360,000 compounds, 0.35% hits;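 active means inhibition above the mean of all tested compounds plus 3 SD, cut at about 70% in these data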;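 further: higher means lower luciferase signal from less NR2E3 corepressor binding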
NR1D1 modulator: modulates human Rev-erb alpha binding to DNA. activity, % at 10 µM. 370,000 compounds, 0.79% hits. P20393. Rev-erbα–FITC-DNA binding, fluorescence polarization, 90 min;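 active means activity above about 14%, limit read from the data; passing the limit was not always enough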
PG9 Ab binder: PG9 antibody binding by small molecule | TR-FRET gp120-PG9 antibody binding | inhibition, % at 6.7 µM | 360,000 compounds, 0.43% hits | AID 624416; in the data active means inhibition above about 8.5%
GalR3 antag: blocks the human galanin receptor 3. O60755. HEK293 GalR3-CNG cAMP membrane potential fluorescence; galR3 body fused to GalR1 C-terminus. inhibition, % at 3 µM. 360,000 compounds, 0.44% hits. AID 651719;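 active means inhibition above the screen-wide average plus 3 SD, cut at about 13% in these data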;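 further: forskolin and galanin both at EC90 stimulate the cells; cAMP rise reported by CNG channel membrane potential dye signal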
Target sequence (O60755 1-299 limits assumed): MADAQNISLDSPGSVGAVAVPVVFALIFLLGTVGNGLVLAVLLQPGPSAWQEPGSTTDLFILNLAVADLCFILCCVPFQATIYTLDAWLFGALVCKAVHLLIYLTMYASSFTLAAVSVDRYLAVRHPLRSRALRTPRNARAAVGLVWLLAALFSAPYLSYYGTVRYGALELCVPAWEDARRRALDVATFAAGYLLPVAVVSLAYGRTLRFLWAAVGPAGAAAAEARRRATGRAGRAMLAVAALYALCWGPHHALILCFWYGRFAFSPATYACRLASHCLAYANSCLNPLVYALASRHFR
PG9 bind confirm: PG9 antibody binding, confirmed; shares compounds with PG9 Ab binder; TR-FRET PG9 antibody binding, biochemical; inhibition, % at 6.7 µM; 1,500 compounds, 90% hits; AID 651571; in the data active means inhibition above about 9%
PGV04 Ab binding: PGV04 control antibody binding, counter-screen; shares compounds with PG9 Ab binder; TR-FRET PGV04 antibody-gp120 binding, biochemical; inhibition, % at 6.7 µM; 1,500 compounds, 95% hits; AID 651604; in the data active means inhibition above about 9.5%
GalR3 antag conf: GalR3 (human) antagonism, confirmation. shares compounds with GalR3 antag. HEK293 GalR3 CNG cAMP biosensor, membrane potential fluorescence; galR3 fused to GalR1 carboxy tail; challenged with forskolin and galanin at EC90. inhibition, % at 3 µM. 1,600 compounds, 59% hits. AID 652245;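 active means inhibition above the primary screen's cutoff, the mean inhibition of all screened compounds plus 3 SD, cut at about 13% in these data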
CNG parental: acts as nonspecific agonist in parental HEK-CNG cells | activation, % at 3 µM | HEK293-CNG parental cells, cAMP membrane potential fluorescence; normalised: DMSO wells 0%, forskolin wells 100% | 1,600 compounds, 10% hits | shares compounds with GalR3 antag; in the data active means activation above about 1.3%
Rev-erbA confirm: confirmation of modulators of human Rev-erb alpha DNA binding. Rev-erb alpha FITC-DNA binding, fluorescence polarization, 90 min. AID 1259319. 3,000 compounds, 61% hits. shares compounds with NR1D1 modulator. activation, % at 25 µM;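 active means activation at or above a set limit, or at least 3 SD above the negative control mean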
RORg counter: RORgamma DNA-binding activity, dose-response counter-screen; shares compounds with NR1D1 modulator; purified RORgamma protein-FITC-DNA binding, fluorescence polarization; IC50, µM; 910 compounds, 8% hits; AID 1259320;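 active means Compounds whose fitted half-maximal concentration for disrupting protein-DNA binding is below 10 micromolar; the record names Rev-erb in its text, so the target is in doubt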
Hits are given with their value; n = inactive; x = not tested or not shown.

SMILES	NR2E3 ag-1	NR2E3 ag-2	NR1D1 modulator	PG9 Ab binder	GalR3 antag	PG9 bind confirm	PGV04 Ab binding	Rev-erbA confirm	RORg counter	others
Cc1ccc(S(=O)(=O)N(CC(=O)Nc2ccccc2C(=O)O)c2ccccc2C)cc1	n	n	n	n	n	x	x	x	x
COc1ccc(-c2ccc3c(c2)c(Sc2ccccc2)c(-c2cc(OC)cc(OC)c2)n3C)cc1	x	n	39.7	16.9	n	43.6	59.7	60.0	n
O=C(OC12CCCN(C1)/C(=C/c1ccccc1)C2)C1CCCCC1 (stereo unspecified)	x	x	n	x	x	x	x	x	x
CCC(C)n1c(=O)c(C(=O)Nc2ccccc2S(N)(=O)=O)c(O)c2ccccc21 (stereo unspecified)	n	n	54	14	n	14	23	31	x
O=C1c2cccc3cccc(c23)C(=O)N1Cc1ccccc1	n	n	35.9	50.9	n	60.4	68.6	n	x
Cc1ccc(-c2cc(C(=O)NN=C/C=C/c3ccco3)[nH]n2)cc1C	x	x	n	x	x	x	x	x	x
O=C(Cn1cnc2sc(-c3ccccc3)cc2c1=O)NCCc1ccccc1	n	n	65.1	9.1	n	39.8	60.0	28.3	x
CC(C)(C)c1ccc(C2/C(=C(\O)c3ccc4c(c3)OCCO4)C(=O)C(=O)N2CCCN2CCOCC2)cc1 (stereo unspecified)	n	n	n	n	n	x	x	x	x
COc1cccc(OC)c1C(=O)Nc1ccc(C(=O)NCc2ccccc2)cc1	n	n	n	9.6	n	12	17	x	x
O=C(NCCc1ccccc1)OCc1cn(-c2ccc(Cl)cc2)nn1	x	x	n	x	x	x	x	x	x
CCC(C(=O)NC1CCCC1)N(C(=O)c1snc(C(N)=O)c1N)c1ccc(OC)cc1 (stereo unspecified)	n	n	17.5	33.9	n	15.2	41.1	n	x
COC(=O)c1ccc2nc(NC(=O)CCS(=O)(=O)c3ccccc3)sc2c1	n	n	43.4	14.9	n	24.7	35.8	17.9	x
OC(c1ccccc1)(c1ccccc1)C1CCN(CCCNc2ccc(C(F)(F)F)cc2)CC1	x	x	n	x	x	x	x	x	x
CCOC(=O)c1c(NC(=O)C2CCCO2)sc(C(N)=O)c1C (stereo unspecified)	n	n	n	n	n	x	x	x	x
Cc1ccccc1NC(=O)C1CCCN1S(=O)(=O)c1cccnc1 (stereo unspecified)	x	x	n	x	x	x	x	x	x
C=CCN1C(=O)[C@H](CC(=O)N2CCCC2)[C@@]2(C(=O)OCC)CCCC=C12	x	x	n	x	x	x	x	x	x
COc1ccc(-n2c(SCc3ccc([N+](=O)[O-])cc3)nnc2-c2ccc(C)cc2)cc1	n	n	n	n	50	x	x	x	x	GalR3 antag conf=n;CNG parental=n
N#Cc1ccccc1COC(=O)c1cc(S(=O)(=O)N2CCOCC2)ccc1F	x	n	n	n	n	x	x	x	x
Oc1ccc(Br)cc1C1Nc2ccccc2S1 (stereo unspecified)	n	n	151.7	24.8	n	20.6	43.6	88.6	n
C=CCn1c(SCC(=O)c2ccc(-c3ccccc3)cc2)nnc1-c1ccc(OC)cc1	x	x	n	x	x	x	x	x	x
CCOC(=O)c1[nH]c2ccc(OC)cc2c1NC(=S)N1CCN(c2ccccc2)CC1	n	n	n	11	n	n	9.5	x	x
Fc1cccc2sc(Nc3nc4c(F)cccc4s3)nc12	n	n	67.7	22.8	n	23.6	37.6	58.0	n
Cc1ccc(NC(=O)Cn2c(=O)c3cccn3c3ccccc32)cc1	n	n	n	21	n	19	27	x	x
COc1cc2cc(C#N)c(SCC(=O)Nc3cc(C)on3)nc2cc1OC	n	n	113.0	46.4	n	48.9	68.8	75.1	n
COc1cccc(NC(=O)CCc2nnc3ccc(N4CCN(c5cccc(OC)c5)CC4)nn23)c1	n	n	x	x	x	x	x	x	x
SMILES	NR2E3 ag-1	NR2E3 ag-2	NR1D1 modulator	PG9 Ab binder	GalR3 antag	PG9 bind confirm	PGV04 Ab binding	Rev-erbA confirm	RORg counter	others
COc1cc(CCC(=O)OCC(=O)Nc2ccc(C(N)=O)cc2)cc(OC)c1OC	n	n	n	n	x	x	x	x	x	GalR3 antag conf=n;CNG parental=n
COc1ccccc1-c1n[nH]c(=S)o1	n	n	n	18	n	13	24	x	x
CCc1cccc(NC(=O)c2ccc(Cn3c(=O)[nH]c4ccsc4c3=O)cc2)c1	n	n	54.6	24.7	x	29.1	40.2	60.3	n
COc1ccccc1N(C)S(=O)(=O)c1ccc(C(=O)Nc2nc(C)c(C(C)=O)s2)cc1	n	n	103.6	39.6	n	41.2	60.9	87.3	n
COc1ccccc1-c1n[nH]c(=S)n1N	n	n	n	n	n	x	x	x	x
O=C(Oc1c(-c2ccccc2)oc2ccccc2c1=O)c1ccccc1	n	n	n	n	n	x	x	x	x
CCCCCOc1ccc(Br)cc1/C(C)=N/NC1=NCCN1	n	n	n	n	n	x	x	x	x
O=C(CSc1ncc(C(F)(F)F)cc1Cl)NCC1CCCO1 (stereo unspecified)	n	n	n	n	13	x	x	x	x	GalR3 antag conf=n;CNG parental=n
Cc1ccc(C)c2nc(SCC(=O)NCc3cccs3)c(C#N)cc12	n	n	n	n	n	x	x	x	x
CC1(C)Cc2c(sc3nnn(Cc4ccc(Cl)cc4)c(=O)c23)CO1	n	n	n	n	n	x	x	x	x
C[C@H](NC(=O)c1ncn2c1c(=O)[nH]c1ccc(Br)cc12)c1ccccc1	x	n	133	20	n	43	52	24	x
COc1ccc(N(C(=O)c2snc(C(N)=O)c2N)C(C(=O)NCc2ccccc2)c2ccc(O)cc2)cc1 (stereo unspecified)	x	n	n	n	n	x	x	x	x
CCC(=O)c1cn(CC(=O)Nc2ccc(C)cc2C)c2ccccc12	n	n	36.2	11.6	n	12.4	18.2	40.4	9.78
COc1ccc(-c2c(C)nc3c(-c4ccsc4)cnn3c2N)cc1	n	n	108	36	n	n	16	66	n
Cn1c(C(=O)Nc2ccc(Cl)cc2)cc2cc(Cl)ccc21	n	n	n	14	n	9.2	16	x	x
CCOC(=O)c1c(C)[nH]c(C(=O)COC(=O)COc2ccc(OC)cc2)c1C	n	n	n	35	n	35	53	x	x
COC(=O)[C@@]12CCCCC3=C1N(CCC3)C(=O)[C@H]2CC(=O)N1CCN(C(=O)C2CC2)CC1	x	x	n	x	x	x	x	x	x
